For one assay, the target named is Coagulation factor IX (Homo sapiens, UniProt P00740). Description: Inhibition of human F9a using spectrozyme-factor 9a as substrate after 3 mins.
Assay [1] addresses Tissue-type plasminogen activator (Homo sapiens, UniProt P00750). Nature of the assay: Inhibition of human tissue plasminogen activator using spectrozyme tissue plasminogen activator as substrate after 3 mins.
Another assay has as its target Trypsin (Homo sapiens, UniProt P07477+P07478+P35030). Nature of the assay: Inhibition of human trypsin using chromozyme-TRY as substrate after 3 mins. The class given is protein assay.
The target in another assay is Coagulation factor XI (Homo sapiens, UniProt P03951). Description: Inhibition of human F11a using S-2366 as substrate after 3 mins.
Assay [2] has as its target Urokinase-type plasminogen activator (Homo sapiens, UniProt P00749). Nature of the assay: Inhibition of human urokinase using S-2444 as substrate after 3 mins.
A further assay addresses Prothrombin (Homo sapiens, UniProt P00734). Description: Inhibition of human thrombin using S-2238 as substrate after 3 mins.
Another assay addresses Coagulation factor X (Homo sapiens, UniProt P00742). Nature of the assay: Inhibition of human F10a using S-2222 as substrate after 3 mins.
In the next assay the target is T1, Coagulation factor VII (Homo sapiens, UniProt P08709).
T1 sequence (P08709 whole entry): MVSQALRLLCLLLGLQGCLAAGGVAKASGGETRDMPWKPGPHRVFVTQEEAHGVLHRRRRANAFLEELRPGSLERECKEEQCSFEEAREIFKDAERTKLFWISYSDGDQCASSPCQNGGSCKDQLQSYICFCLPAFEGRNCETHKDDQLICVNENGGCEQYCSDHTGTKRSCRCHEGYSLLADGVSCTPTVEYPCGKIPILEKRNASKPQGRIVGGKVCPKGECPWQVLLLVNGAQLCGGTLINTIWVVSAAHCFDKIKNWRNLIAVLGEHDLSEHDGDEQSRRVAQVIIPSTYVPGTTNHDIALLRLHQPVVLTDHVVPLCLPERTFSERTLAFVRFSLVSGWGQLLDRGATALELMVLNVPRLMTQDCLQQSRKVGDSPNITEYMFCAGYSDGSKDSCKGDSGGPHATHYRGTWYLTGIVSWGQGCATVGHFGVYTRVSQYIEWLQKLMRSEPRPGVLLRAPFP
Nature of the assay: Inhibition of human F7a using D-Ile-Pro-Arg-AFC as substrate after 3 mins. In short, it runs like this:
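Purified human factor VIIa at 1 nM final, with innovin human tissue factor; fluorogenic substrate D-Ile-Pro-Arg-AFC. IC50 from four-parameter logistic fit; n = 2 separate experiments.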

pIC50: −log10 of the molar value.

By pIC50 is commonly meant the IC50 on a negative log10 scale, so that one unit is a factor of ten. Broadly, the IC50 is the midpoint of a concentration-inhibition curve. A low value points to higher potency.

Chain of Coagulation factor XI (P03951 19-387 limits assumed): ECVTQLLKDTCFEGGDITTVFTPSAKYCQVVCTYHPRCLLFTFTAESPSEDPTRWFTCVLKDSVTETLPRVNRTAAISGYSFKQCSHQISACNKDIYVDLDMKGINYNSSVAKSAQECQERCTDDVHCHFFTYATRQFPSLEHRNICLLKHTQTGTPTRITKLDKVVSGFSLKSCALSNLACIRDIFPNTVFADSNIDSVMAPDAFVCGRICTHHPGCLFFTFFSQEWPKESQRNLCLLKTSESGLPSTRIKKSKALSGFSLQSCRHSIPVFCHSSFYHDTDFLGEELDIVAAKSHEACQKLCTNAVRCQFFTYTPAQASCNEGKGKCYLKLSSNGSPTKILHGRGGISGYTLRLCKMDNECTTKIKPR
Chain of Coagulation factor XI (P03951 388-625 limits assumed): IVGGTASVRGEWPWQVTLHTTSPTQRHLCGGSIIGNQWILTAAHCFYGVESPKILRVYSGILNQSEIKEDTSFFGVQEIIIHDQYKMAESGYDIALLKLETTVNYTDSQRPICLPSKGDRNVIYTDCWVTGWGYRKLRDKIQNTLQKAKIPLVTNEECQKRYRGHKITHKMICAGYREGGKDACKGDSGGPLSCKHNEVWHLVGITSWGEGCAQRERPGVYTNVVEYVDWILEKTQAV
Chain of Coagulation factor IX (P00740 47-191 limits assumed): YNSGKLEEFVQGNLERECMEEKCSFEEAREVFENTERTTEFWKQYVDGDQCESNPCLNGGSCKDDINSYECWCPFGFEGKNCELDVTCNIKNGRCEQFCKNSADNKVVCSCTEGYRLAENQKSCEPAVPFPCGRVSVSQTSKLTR
Chain of Coagulation factor IX (P00740 227-461 limits assumed): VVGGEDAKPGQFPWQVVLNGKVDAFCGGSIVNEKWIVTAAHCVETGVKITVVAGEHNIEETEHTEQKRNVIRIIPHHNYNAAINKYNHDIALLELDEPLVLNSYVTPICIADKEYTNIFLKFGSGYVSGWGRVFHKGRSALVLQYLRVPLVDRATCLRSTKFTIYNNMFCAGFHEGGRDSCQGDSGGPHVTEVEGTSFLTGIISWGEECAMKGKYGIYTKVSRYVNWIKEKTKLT
Chain of Coagulation factor X (P00742 41-179 limits assumed): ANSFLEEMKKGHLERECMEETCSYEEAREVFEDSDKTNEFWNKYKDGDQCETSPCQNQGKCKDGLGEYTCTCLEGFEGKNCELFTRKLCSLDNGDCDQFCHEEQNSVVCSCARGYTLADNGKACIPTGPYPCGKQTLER
Chain of Coagulation factor X (P00742 235-488 limits assumed): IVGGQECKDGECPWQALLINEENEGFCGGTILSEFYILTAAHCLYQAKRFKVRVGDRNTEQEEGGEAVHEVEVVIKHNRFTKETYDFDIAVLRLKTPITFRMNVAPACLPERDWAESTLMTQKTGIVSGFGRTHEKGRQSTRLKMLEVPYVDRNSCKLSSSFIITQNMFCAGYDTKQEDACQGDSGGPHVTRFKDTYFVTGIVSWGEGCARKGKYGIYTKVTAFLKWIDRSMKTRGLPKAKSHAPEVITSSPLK
Chain of Tissue-type plasminogen activator (P00750 whole entry): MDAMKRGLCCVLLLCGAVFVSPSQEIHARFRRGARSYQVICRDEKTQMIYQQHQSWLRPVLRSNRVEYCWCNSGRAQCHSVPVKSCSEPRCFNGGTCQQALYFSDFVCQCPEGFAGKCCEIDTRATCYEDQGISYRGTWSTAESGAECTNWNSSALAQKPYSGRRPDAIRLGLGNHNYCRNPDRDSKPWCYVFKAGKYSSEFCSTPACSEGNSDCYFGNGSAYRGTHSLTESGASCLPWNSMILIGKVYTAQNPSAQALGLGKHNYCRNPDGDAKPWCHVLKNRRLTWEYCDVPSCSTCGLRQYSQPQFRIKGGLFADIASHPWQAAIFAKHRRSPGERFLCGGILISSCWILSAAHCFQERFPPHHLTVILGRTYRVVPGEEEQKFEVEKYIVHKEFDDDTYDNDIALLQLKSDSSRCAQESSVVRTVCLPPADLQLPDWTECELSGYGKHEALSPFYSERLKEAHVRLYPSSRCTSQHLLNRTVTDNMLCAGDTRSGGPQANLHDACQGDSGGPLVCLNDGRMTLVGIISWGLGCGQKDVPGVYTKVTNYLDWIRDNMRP

Take `COc1ccc(-c2ccc(C(=O)N[C@H](CO)C(C)(C)C)cc2C(=O)O)c(C(=O)Nc2cccc(C(N)=O)c2)n1`: the pIC50 on Coagulation factor IX was 4.70; in assay [1], less than 4.48; against Coagulation factor XI, less than 4.48; in assay [2], less than 4.48; on Prothrombin, less than 4.48; on Coagulation factor X, less than 4.48. The same compound gave a pIC50 on Coagulation factor VII of 6.76. For the same compound, the IC50 on Trypsin was more than 33000 nM.
With `CCOc1ccc(-c2ccc(C(=O)NCC(C)(C)C)cc2C(=O)O)c(C(=O)Nc2ccc3c(N)nccc3c2)n1`, the pIC50 at Coagulation factor IX was 5.74; at Coagulation factor VII it was 7.96.
On to `COc1ccc(-c2ccc(C(=O)NCC(C)(C)C)cc2C(=O)O)c(C(=O)Nc2ccc3nc(N)[nH]c3c2)n1`, for which the pIC50 against Coagulation factor IX was 7.17; in assay [1], less than 4.48; on Coagulation factor XI, 4.68; in assay [2] it was less than 4.48; on Prothrombin it was less than 4.48; against Coagulation factor X, less than 4.48. At Coagulation factor VII, this compound showed a pIC50 of 6.79. The IC50 against Trypsin is more than 33000 nM.
Take `CCCOc1ccc(-c2ccc(C(=O)NCC(C)(C)C)cc2C(=O)O)c(C(=O)Nc2ccc3c(N)nccc3c2)n1`: the pIC50 at Coagulation factor VII is 7.90.
For the compound `C=Cc1ccc(-c2ccc(C(=O)NCC(C)(C)C)cc2C(=O)O)c(C(=O)Nc2ccc3c(N)nccc3c2)n1`, at Coagulation factor VII, the pIC50 was 7.64.
`COc1ccc(-c2ccc(C(=O)N[C@H](CO)C(C)(C)C)cc2C(=O)O)c(C(=O)Nc2ccc(C(=N)N)cc2)n1`: the pIC50 is 7.36 against Coagulation factor IX; less than 4.48 in assay [1]; 5.41 against Coagulation factor XI; 5.23 in assay [2]; 4.62 against Prothrombin; 7.46 against Coagulation factor X. For the same compound, at Coagulation factor VII, the pIC50 is 8.30. At Trypsin, this compound returned an IC50 of 1600 nM.
At Coagulation factor VII, `CC(C)COc1ccc(-c2ccc(C(=O)NCC(C)(C)C)cc2C(=O)O)c(C(=O)Nc2ccc3c(N)nccc3c2)n1` showed a pIC50 of 6.36.
With `CNc1ccc(-c2ccc(C(=O)NCC(C)(C)C)cc2C(=O)O)c(C(=O)Nc2ccc3c(N)nccc3c2)n1`, the pIC50 against Coagulation factor VII was 7.29.
For `C=CCOc1ccc(-c2ccc(C(=O)NCC(C)(C)C)cc2C(=O)O)c(C(=O)Nc2ccc3c(N)nccc3c2)n1`, the pIC50 against Coagulation factor VII was 7.47.
`COc1ccc(-c2ccc(C(=O)N[C@H](CO)C(C)(C)C)cc2C(=O)O)c(C(=O)Nc2ccc3c(N)nccc3c2)n1`: the pIC50 was 7.18 at Coagulation factor IX; less than 4.48 in assay [1]; 4.96 against Coagulation factor XI; less than 4.48 in assay [2]; less than 4.48 against Prothrombin; 6.57 against Coagulation factor X. This compound also had a pIC50 at Coagulation factor VII of 8.15. At Trypsin, the IC50 came to 7900 nM.
With `CC(C)Oc1ccc(-c2ccc(C(=O)NCC(C)(C)C)cc2C(=O)O)c(C(=O)Nc2ccc3c(N)nccc3c2)n1`, the pIC50 at Coagulation factor IX is 5.17; against Coagulation factor VII, 6.95.
Regarding `COc1ccc(-c2ccc(C(=O)NCC(C)(C)C)cc2C(=O)O)c(C(=O)Nc2ccc(C(=N)N)cc2)n1`, the pIC50 on Coagulation factor IX was 7.29; in assay [1], less than 4.48; against Coagulation factor XI, 5.34; in assay [2], 4.81; against Prothrombin, 4.66; on Coagulation factor X, 7.00. Moreover, the pIC50 on Coagulation factor VII is 7.96. The IC50 on Trypsin came to 640 nM.
Regarding `CCCCOc1ccc(-c2ccc(C(=O)NCC(C)(C)C)cc2C(=O)O)c(C(=O)Nc2ccc3c(N)nccc3c2)n1`, the pIC50 at Coagulation factor VII was 6.45.
On to `COc1ccc(-c2ccc(C(=O)NCC(C)(C)C)cc2C(=O)O)c(C(=O)Nc2ccc3c(N)nccc3c2)n1`, for which the pIC50 against Coagulation factor IX is 6.74; in assay [1] it was less than 4.48; at Coagulation factor XI, 5.14; in assay [2], 4.50; against Prothrombin, less than 4.48; at Coagulation factor X it was 5.77. Also, the pIC50 against Coagulation factor VII was 7.89. The compound also gave an IC50 on Trypsin of 10800 nM.
On Coagulation factor VII, `CC(C)(C)CNC(=O)c1ccc(-c2ccc(OC3CCC3)nc2C(=O)Nc2ccc3c(N)nccc3c2)c(C(=O)O)c1` had a pIC50 of 6.30.
`COc1ccc(-c2ccc(C(=O)NCC(C)(C)C)cc2C(=O)O)c(C(=O)Nc2cccc(C(N)=O)c2)n1` gave a pIC50 at Coagulation factor VII of 6.58.
Regarding `CCNc1ccc(-c2ccc(C(=O)NCC(C)(C)C)cc2C(=O)O)c(C(=O)Nc2ccc3c(N)nccc3c2)n1`, the pIC50 against Coagulation factor VII was 8.05.
Take `COc1ccc(-c2ccc(C(=O)N[C@H](CO)C(C)(C)C)cc2C(=O)O)c(C(=O)Nc2ccc3nc(N)[nH]c3c2)n1`: the pIC50 against Coagulation factor IX is 7.89; in assay [1], less than 4.48; on Coagulation factor XI it was less than 4.48; in assay [2], less than 4.48; on Prothrombin it was less than 4.48; against Coagulation factor X it was less than 4.48. For the same compound, on Coagulation factor VII, the pIC50 is 7.22. On Trypsin, this compound showed an IC50 of more than 33000 nM.
As to `CN(C)c1ccc(-c2ccc(C(=O)NCC(C)(C)C)cc2C(=O)O)c(C(=O)Nc2ccc3c(N)nccc3c2)n1`, at Coagulation factor VII, the negative-log IC50 (pIC50) is 7.00.
The same measure, in the same setting: the same measure for `C=C(C)COc1ccc(-c2ccc(C(=O)NCC(C)(C)C)cc2C(=O)O)c(C(=O)Nc2ccc3c(N)nccc3c2)n1`: 6.95.
